Screening results from PubChem.
KCNQ1 block: blocks the human KCNQ1 potassium channel; P51787; CHO-K1 KCNQ1, FluxOR thallium flux fluorescence; active compounds read high; B-score at 10 µM; hit rate 1.3% among 310,000;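 active = compounds whose thallium flux B-score, printed positive for inhibition, exceeds three library SD while starting fluorescence stays within three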;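 note: channel opened by potassium depolarization with thallium stimulus after 20 min compound exposure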
Target sequence (P51787 whole entry, looked up): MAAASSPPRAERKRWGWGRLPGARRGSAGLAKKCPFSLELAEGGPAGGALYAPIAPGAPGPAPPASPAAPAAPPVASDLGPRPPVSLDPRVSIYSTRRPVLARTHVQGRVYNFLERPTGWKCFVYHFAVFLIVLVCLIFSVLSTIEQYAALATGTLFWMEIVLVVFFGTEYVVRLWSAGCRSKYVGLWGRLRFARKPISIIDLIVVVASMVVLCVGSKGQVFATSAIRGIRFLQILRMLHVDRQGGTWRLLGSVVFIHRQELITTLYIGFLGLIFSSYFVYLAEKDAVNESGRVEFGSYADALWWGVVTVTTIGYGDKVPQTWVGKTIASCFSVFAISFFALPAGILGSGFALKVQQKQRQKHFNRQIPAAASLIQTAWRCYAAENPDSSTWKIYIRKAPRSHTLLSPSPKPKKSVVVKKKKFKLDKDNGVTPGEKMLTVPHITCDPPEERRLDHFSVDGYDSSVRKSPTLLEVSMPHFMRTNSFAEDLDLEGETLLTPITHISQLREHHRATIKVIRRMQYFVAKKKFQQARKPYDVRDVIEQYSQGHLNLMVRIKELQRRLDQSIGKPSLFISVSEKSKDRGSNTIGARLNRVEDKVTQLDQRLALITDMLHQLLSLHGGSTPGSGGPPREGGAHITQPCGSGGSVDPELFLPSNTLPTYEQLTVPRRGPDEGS
KCNQ1 pot: potentiates or activates the human KCNQ1 potassium channel | P51787 | CHO-K1 KCNQ1, thallium flux FluxOR fluorescence; active compounds read high | B-score at 10 µM | hit rate 0.35% among 310,000 | AID 2648;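 active = fluorescence ratio B-score, a plate-corrected score, at least three library SD, with initial intensity B-score within 5 SD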
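System: CHO-K1 cells stably expressing KCNQ1 / Medium: assay buffer for compound exposure, DMSO matched across wells / Reagent: thallium- and potassium-containing depolarizing buffer / Compound: one concentration, matched DMSO / Incubation: 20 min compound pretreatment at room temperature / Measured by: kinetic FluxOR fluorescence, 10 s baseline plus 110 s post-stimulus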
KCNK3 inh: human KCNK3 channel inhibition, primary screen; B-score at 10 µM; CHO-KCNK3 thallium flux, FluxOR fluorescence; active compounds read low; hit rate 0.84% among 340,000;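 active = B-score under library mean minus 4 SD, starting fluorescence ratio at most library mean plus 5 SD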;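 note: more negative B-score means stronger inhibition of thallium flux through KCNK3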
Kir21 inh: inhibitors of mouse Kir2.1 inward-rectifier potassium channel | P35561 | HEK293-Kir2.1, FluxOR thallium flux fluorescence; active compounds read low | B-score at 10 µM | hit rate 0.85% among 310,000 | AID 1672;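 active = fluorescence ratio B-score at or below minus 3 SD of library scores, with starting-brightness B-score within 2 SD, cut at about -4.2 in these data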;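 note: channel flux triggered by added potassium and thallium sulfate stimulus; B-score of peak minus minimum fluorescence over baseline after thallium stimulus; more negative B-score means stronger Kir2.1 block with less thallium influx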
KCNK9 block: blocks the human KCNK9 two-pore domain potassium channel | hit rate 1.2% among 310,000 | HEK293 KCNK9, FluxOR thallium flux fluorescence; active compounds read low | Q9NPC2 | B-score at 10 µM;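 active = ratio B-score over 3 SD below the library mean, with starting fluorescence within 5 SD of its mean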;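 note: negative B-score means less thallium flux so channel inhibition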
hERG protect: compounds protecting human hERG from proarrhythmic drug block. CHO-hERG, FluxOR thallium flux, dofetilide IC70 present. AID 1511. activation (rescue from dofetilide block), less the hit threshold, % at 10 µM. hit rate 0.51% among 310,000. Q12809;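 active = activation above the mean of controls blocked by dofetilide plus 5 SD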;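 note: thallium influx through hERG after potassium depolarization seen as dye fluorescence rise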
KCNK9 block conf: confirmation of human KCNK9 potassium channel inhibitors; HEK293 KCNK9 cells, FluxOR thallium flux fluorescence; shares compounds with KCNK9 block; hit rate 43% among 4,900; AID 492992; inhibition, % at 10 µM;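 active = thallium signal inhibited by more than 5 SD of the compound-free buffer control wells, on both duplicate plates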;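 note: 0% = assay buffer control wells without compound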
Kir2-1 spec: selectivity of KCNK9 modulators against mouse Kir2.1. hit rate 4% among 4,900. inhibition, % at 10 µM. Kir2.1 cells, FluxOR thallium flux fluorescence. shares compounds with KCNK9 block;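 active = thallium signal drop more than 5 SD beyond the mean of the no-compound control wells, seen in both duplicate plates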;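 note: signal is fluorescence rise after thallium addition divided by baseline fluorescence; plate controls were assay buffer only for no effect and full block by chlorpromazine control for full effect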
KCNK9 uninduced: second check of KCNK9 modulator effects in non-induced HEK293 cells | shares compounds with KCNK9 block | FluxOR thallium flux | inhibition, % at 10 µM | hit rate 40% among 4,900 | AID 492997;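 active = thallium signal drop beyond 5 SD of the untreated control mean, on both duplicate plates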;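 note: plate controls were buffer only IC0 wells for no effect and SID17386958 at its maximal inhibitory level for full effect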
Numbers without * were called inactive; i = inactive; . = no result shown. Sampled rows, rich in hits. Any-hit rate of the full collection: about 3.7%.

SMILES | KCNQ1 block | KCNQ1 pot | KCNK3 inh | Kir21 inh | KCNK9 block | hERG protect | KCNK9 block conf | Kir2-1 spec | KCNK9 uninduced
C=C(C)COc1ccc(-c2[nH]ncc2Oc2ccccc2OC)c(O)c1 | i | i | i | -0.12 | i | -8 | . | . | .
COc1ccc(/C=C(\C#N)C(=O)NCCc2ccccc2)cc1OCc1ccccc1 | i | i | i | 0.6 | i | -19 | i | i | i
Cn1cc(SCC(=O)N2CCOCC2)c2ccccc21 | i | i | i | 1.1 | i | -5 | . | . | .
CCOC(=O)/C=C1/SCC(=O)N1CC(=O)c1ccc[nH]1 | . | . | i | . | . | . | . | . | .
C(=C\c1ccccc1)/CN1CCN(Cc2ccc3c(c2)OCO3)CC1 | i | i | i | -0.62 | i | -4 | . | . | .
COc1ccc2[nH]c3c(c2c1)CCN1C(=O)C(CC(=O)NCc2ccc(OC)c(OC)c2)C[C@H](C(=O)N2CCCCC2)[C@@]31CCc1ccccc1 (stereo not given in full) | . | . | i | . | . | . | . | . | .
COc1ccc(NC(=O)Nc2cccc([N+](=O)[O-])c2)cc1Cl | i | i | i | -0.56 | i | -10 | . | . | .
Cc1sc2nc(SCc3nc4ccccc4[nH]3)n(Cc3ccco3)c(=O)c2c1C | i | i | i | 1.4 | -8.3* | -9 | 26%* | i | 32%*
O=C(O)CSc1nc2ccccc2c(=O)[nH]1 | i | i | i | -0.34 | i | -8 | . | . | .
CCn1cc(SCC(=O)N2CCc3ccccc32)c2ccccc21 | i | i | i | -0.76 | i | -7 | i | 40%* | i
COC(=O)COc1ccc(S(=O)(=O)Nc2ccc3c(c2)OCO3)cc1 | i | i | i | 0.31 | i | -13 | . | . | .
CC[n+]1c(/C=C/c2ccc(N(C)C)cc2)ccc2ccccc21 | i | i | i | -14* | -12* | -25 | 60%* | 85%* | 60%*
CCc1noc(C)c1C(=O)OCC(=O)c1ccccc1OC | i | i | i | -1.9 | i | -14 | . | . | .
O=c1c2ccccc2nc(/C=C/c2cccnc2)n1CCc1ccccc1 | i | i | i | -0.72 | -9.3* | -13 | i | i | 27%*
O=C(COC(=O)c1ccc(O)cc1)Nc1ccccc1 | i | i | i | 0.55 | i | -3 | . | . | .
N#C/C(=C/c1ccc(N2CCCCCC2)o1)c1ccc(Cl)cc1 | 7* | i | i | -3.8 | -10* | -31 | 60%* | i | 78%*
COc1ccc(/C=C/C(=O)c2ccc3c(c2)OCO3)c(OC)c1 | i | i | i | -1.1 | i | -5 | . | . | .
COc1ccc(CN(C)Cc2cc(=O)oc3cc(C)c(C(C)C)cc23)cc1OC | i | i | i | -3.3 | i | -13 | . | . | .
C=CCNC(=S)NS(=O)(=O)c1cccs1 | i | i | i | 0.02 | i | -5 | . | . | .
COc1ccc(CNCCC(c2ccc(OC(C)C)cc2)c2ccccc2OC)cc1OC (stereo not given) | i | i | i | -3.3 | i | -16 | . | . | .
CC(Cc1cccs1)NC(=S)Nc1ccc(Cl)c(Cl)c1 (stereo not given) | i | i | i | -0.19 | i | -6 | . | . | .
C=CCn1c(=O)c2ccccc2n2c(SCC(=O)NC)nnc12 | i | i | i | -0.08 | i | -4 | . | . | .
Cc1ccc(NC(=O)CN2C(=O)S/C(=C\c3cc(C)n(-c4ccc(C(=O)O)cc4)c3C)C2=O)cc1 | i | i | i | 0.75 | i | -12 | i | i | i
CCc1cccc(CC)c1NC(=O)COC(=O)c1cccc(S(=O)(=O)N2CCc3ccccc3C2)c1 | i | i | i | -2.6 | -9.1* | -7 | 56%* | i | 34%*
